According to ChEMBL document CHEMBL3102843, “Synthesis and antifungal activity of substituted 2,4,6-pyrimidinetrione carbaldehyde hydrazones” (Bioorg Med Chem, 2014):
≈ marks a conversion by molar mass, not a printed value. Calls of active or inactive are those of the source. Unless noted, no cut-off for these calls is given here.

Tests used:
[1] = system: Nakaseomyces glabratus; assay: Antifungal activity against Candida glabrata ATCC 48435 at 125 ug/ml after 48 to 72 hrs by broth microdilution method; type: functional, organism-based
In short: (§1)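 Broth microdilution per NCCLS. Inocula come from 5–7 colonies on YM agar, suspended in sterile water and adjusted to 0.5 McFarland at 530 nm (stock 1×10⁶–5×10⁶ cells/mL), then diluted 1:50 in HEPES-buffered RPMI 1640. Compounds in DMSO (final ≤1%) are added as a 10-fold dilution into the suspension. Plates run 48–72 h at 35 °C, humid. Growth is scored visually; the endpoint is ≥80% reduction versus drug-free wells.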

[2] = system: Candida albicans; assay: Antifungal activity against Candida albicans ATCC 10231 at 125 ug/ml after 48 to 72 hrs by broth microdilution method; type: functional, organism-based; in short: as §1
[3] = system: HepG2; assay: Cytotoxicity against human HepG2 cells assessed as cell viability at 2 to 200 ug/ml after 24 hrs by MTT assay; type: cell-based; conditions: hepg2, 24 h
In short: (§2)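 MTT (tetrazolium) assay in Vero and HepG2 cells. Cells were pre-grown 24 h at 37 °C/5% CO₂ in DMEM with 10% FBS. Compounds diluted in media at the fungal MIC and at 5×, 10× and 100× MIC, then exposed 24 h. Dye was added for 1–4 h, then stop solution for 1 h at RT; A570 read. Viability was taken as % of 1% DMSO no-drug wells, with 0.1% saponin as death control. Triplicate, mean ± SD.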

[4] = Cytotoxicity against african green monkey Vero cells assessed as cell viability at 2 to 200 ug/ml after 24 hrs by MTT assay; type: cell-based; conditions: chlorocebus sabaeus, read-out: Activity; in short: as §2
[5] = system: Nakaseomyces glabratus; assay: Antifungal activity against Candida glabrata ATCC 48435 after 48 to 72 hrs by broth microdilution method; type: functional
In short: (§3)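 Broth microdilution per NCCLS. Organisms were subcultured on Sabouraud agar. Inoculum was 5–7 colonies from YM agar in sterile water, adjusted to 0.5 McFarland at 530 nm (1–5×10⁶ cells/mL stock), held 30 min at RT, then diluted 1:50 in HEPES-buffered RPMI 1640. DMSO stocks were twofold-diluted, with final DMSO ≤1%. Plates ran 48–72 h at 35 °C, humid. MIC is the lowest concentration giving ≥80% growth reduction vs drug-free wells, scored visually. Fluconazole or amphotericin B ran as drug control.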

[6] = system: Candida albicans; assay: Antifungal activity against Candida albicans ATCC 10231 after 48 to 72 hrs by broth microdilution method; type: functional; in short: as §3
[7] = system: Candida albicans; assay: Antifungal activity against Candida albicans ATCC 10231 at 62 ug/ml after 48 to 72 hrs by broth microdilution method; type: functional
[8] = system: Nakaseomyces glabratus; assay: Antifungal activity against Candida glabrata CS 177.93 at 0.195 to 100 uM after 24 to 48 hrs in presence of 3% ethanol; type: functional, organism-based
In short: (§4)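 Cells grown overnight in YPD at 30 °C, washed, then seeded at ~10³ cells/well (10⁴ cells/mL) in YPD (2% glucose), YPG (3% glycerol) or YPE (3% ethanol), pH 6.5. Drug at 0 and 0.195–100, final DMSO 0.5%. Two repeat experiments.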

[9] = system: Nakaseomyces glabratus; assay: Antifungal activity against Candida glabrata CS 177.93 at 0.195 to 100 uM after 24 to 48 hrs in presence of 3% glycerol; type: functional, organism-based; in short: as §4
[10] = system: Nakaseomyces glabratus; assay: Antifungal activity against Candida glabrata CS 177.93 at 0.195 to 100 uM after 24 to 48 hrs in presence of 2% glucose; type: functional, organism-based; in short: as §4
[11] = system: Candida albicans; assay: Antifungal activity against Candida albicans SC5314 at 0.195 to 100 uM after 24 to 48 hrs in presence of 3% ethanol; type: functional, organism-based; in short: as §4
[12] = system: Candida albicans; assay: Antifungal activity against Candida albicans SC5314 at 0.195 to 100 uM after 24 to 48 hrs in presence of 3% glycerol; type: functional, organism-based; in short: as §4
[13] = system: Candida albicans; assay: Antifungal activity against Candida albicans SC5314 at 0.195 to 100 uM after 24 to 48 hrs in presence of 2% glucose; type: functional, organism-based; in short: as §4
[14] = system: Candida albicans; assay: Antifungal activity against Candida albicans; type: functional, organism-based; in short: as §3
[15] = Cytotoxicity against african green monkey Vero cells assessed as cell viability at 10 times MIC80 for fungus after 24 hrs by MTT assay; type: cell-based; conditions: chlorocebus sabaeus, read-out: Activity; in short: as §2
[16] = system: Nakaseomyces glabratus; assay: Antifungal activity against Candida glabrata ATCC 48435 at 62 ug/ml after 48 to 72 hrs by broth microdilution method; type: functional

Row | SMILES | Activity [1] | Activity [2] | other results
1 | CN1C(=O)NC(=O)C(C(=O)c2ccccc2)C1=O (stereo not given) | inactive | inactive | –
2 | CC(=O)C1C(=O)NC(=O)NC1=O | inactive | inactive | –
3 | O=C1NC(=O)C(C2CCCCC2)C(=O)N1 | inactive | inactive | –
4 | C/C(=N\Nc1ccccc1)C1C(=O)N(C)C(=O)N(C)C1=O | – | – | Activity [3]: Toxic; viability at 24 h [4]: 35%; MIC80 [5]: 2 µg/mL (≈ 6.94 µM); MIC80 [6]: 2 µg/mL (≈ 6.94 µM)
5 | O=C1NC(=O)C(CCCC2CCCCC2)C(=O)N1 | inactive | inactive | –
6 | O=C1NC(=O)C(C(=O)c2ccc(O)cc2)C(=O)N1 | inactive | inactive | –
7 | CN1C(=O)C(/C=N/NC(=O)c2ccc([N+](=O)[O-])cc2)C(=O)N(C)C1=O | – | – | inhibition at 62 µg/mL [7]: < 50%; MIC80 [5]: 125 µg/mL (≈ 360 µM); MIC80 [6]: 62 µg/mL (≈ 179 µM)
8 | CN(C)c1ccc(CC2(CCCc3ccccc3)C(=O)NC(=O)NC2=O)cc1 | inactive | inactive | –
9 | O=C1NC(=O)C(C(=O)c2cc([N+](=O)[O-])cc([N+](=O)[O-])c2)C(=O)N1 | inactive | inactive | –
10 | O=C1NC(=O)C(/C=N/Nc2ccc([N+](=O)[O-])cc2)C(=O)N1 | – | – | Activity [8]: Active; Activity [9]: Active; Activity [10]: Active; Activity [11]: Active; Activity [12]: Active; Activity [13]: Active; Activity [14]: Dose-dependent effect; Activity [3]: Toxic; viability at 24 h [15]: 80%; MIC80 [5]: 1 µg/mL (≈ 3.43 µM); MIC80 [6]: 2 µg/mL (≈ 6.87 µM)
11 | CN1C(=O)NC(=O)C(C=O)C1=O (stereo not given) | inactive | inactive | –
12 | CN1C(=O)C(/C=N/Nc2ccc([N+](=O)[O-])cc2)C(=O)N(C)C1=O | – | – | Activity [3]: Toxic; viability at 24 h [15]: 80%; MIC80 [5]: 2 µg/mL (≈ 6.26 µM); MIC80 [6]: 2 µg/mL (≈ 6.26 µM)
13 | CN/N=C/C1C(=O)N(C)C(=O)N(C)C1=O | – | – | inhibition at 62 µg/mL [7]: < 50%; MIC80 [5]: 125 µg/mL (≈ 589 µM); MIC80 [6]: 62 µg/mL (≈ 292 µM)
14 | O=C1NC(=O)C(C(=O)c2ccccc2)C(=O)N1 | inactive | inactive | –
15 | COc1ccc(C(=O)N/N=C/C2C(=O)NC(=O)NC2=O)cc1 | – | – | inhibition at 62 µg/mL [16]: < 50%; MIC80 [5]: 62 µg/mL (≈ 204 µM); MIC80 [6]: inactive
16 | O=C1NC(=O)C(C(=O)c2cccc([N+](=O)[O-])c2)C(=O)N1 | inactive | inactive | –
17 | CN1C(=O)C(C(=O)c2ccccc2)C(=O)N(C)C1=O | inactive | inactive | –
18 | CN1C(=O)C(/C=N/Nc2ccccc2)C(=O)N(C)C1=O | – | – | Activity [3]: Toxic; viability at 24 h [15]: 80%; MIC80 [5]: 2 µg/mL (≈ 7.29 µM); MIC80 [6]: 4 µg/mL (≈ 14.6 µM)
19 | CN1C(=O)C(C(=O)c2ccc(O)cc2)C(=O)N(C)C1=O | inactive | inactive | –
20 | CN1C(=O)C(C(=O)c2cccc([N+](=O)[O-])c2)C(=O)N(C)C1=O | inactive | inactive | –
21 | COc1ccc(C(=O)C2C(=O)N(C)C(=O)N(C)C2=O)cc1 | inactive | inactive | –
22 | CCCCN1C(=O)NC(=O)C(C(=O)c2ccc(OC)cc2)C1=O (stereo not given) | inactive | inactive | –
23 | CN1C(=O)C(C(=O)c2ccc([N+](=O)[O-])cc2)C(=O)N(C)C1=O | inactive | inactive | –
24 | O=C1NC(=O)N(c2ccccc2)C(=O)C1CC1CCC(O)CC1 (stereo not given) | inactive | inactive | –
25 | CC(C)C1C(=O)NC(=O)N(c2ccccc2)C1=O (stereo not given) | inactive | inactive | –
26 | CN1C(=O)C(C(=O)c2cc([N+](=O)[O-])cc([N+](=O)[O-])c2)C(=O)N(C)C1=O | inactive | inactive | –
